Key:
[1] = Ocular toxicity in Beagle dog assessed as irreversible damage by measuring retinal degeneration at 10 to 100 mg/kg/day administered for 7 days by microscopic analysis; format: organism-based, Canis lupus familiaris; details: in vivo, 168 h
[2] = Clearance in Sprague-Dawley rat at 1 mg/kg administered as iv infusion for 30 mins and measured after 24 hrs by ESI-LC/MS/MS analysis; format: ADME, organism-based; details: in vivo
[3] = Genotoxicity in Salmonella typhimurium by Ames test; format: toxicity; details: salmonella enterica subsp. enterica serovar typhimurium
[4] = Ocular toxicity in Beagle dog assessed as irreversible damage by measuring red conjuctiva at 10 to 40 mg/kg/day administered for 7 days and measured from day 4 to day 7; format: organism-based, Canis lupus familiaris; details: in vivo, 168 h
[5] = molecular target: Voltage-gated inwardly rectifying potassium channel KCNH2 (Homo sapiens, UniProt Q12809); test: Inhibition of human ERG
Sequence of Voltage-gated inwardly rectifying potassium channel KCNH2 (Q12809 whole entry): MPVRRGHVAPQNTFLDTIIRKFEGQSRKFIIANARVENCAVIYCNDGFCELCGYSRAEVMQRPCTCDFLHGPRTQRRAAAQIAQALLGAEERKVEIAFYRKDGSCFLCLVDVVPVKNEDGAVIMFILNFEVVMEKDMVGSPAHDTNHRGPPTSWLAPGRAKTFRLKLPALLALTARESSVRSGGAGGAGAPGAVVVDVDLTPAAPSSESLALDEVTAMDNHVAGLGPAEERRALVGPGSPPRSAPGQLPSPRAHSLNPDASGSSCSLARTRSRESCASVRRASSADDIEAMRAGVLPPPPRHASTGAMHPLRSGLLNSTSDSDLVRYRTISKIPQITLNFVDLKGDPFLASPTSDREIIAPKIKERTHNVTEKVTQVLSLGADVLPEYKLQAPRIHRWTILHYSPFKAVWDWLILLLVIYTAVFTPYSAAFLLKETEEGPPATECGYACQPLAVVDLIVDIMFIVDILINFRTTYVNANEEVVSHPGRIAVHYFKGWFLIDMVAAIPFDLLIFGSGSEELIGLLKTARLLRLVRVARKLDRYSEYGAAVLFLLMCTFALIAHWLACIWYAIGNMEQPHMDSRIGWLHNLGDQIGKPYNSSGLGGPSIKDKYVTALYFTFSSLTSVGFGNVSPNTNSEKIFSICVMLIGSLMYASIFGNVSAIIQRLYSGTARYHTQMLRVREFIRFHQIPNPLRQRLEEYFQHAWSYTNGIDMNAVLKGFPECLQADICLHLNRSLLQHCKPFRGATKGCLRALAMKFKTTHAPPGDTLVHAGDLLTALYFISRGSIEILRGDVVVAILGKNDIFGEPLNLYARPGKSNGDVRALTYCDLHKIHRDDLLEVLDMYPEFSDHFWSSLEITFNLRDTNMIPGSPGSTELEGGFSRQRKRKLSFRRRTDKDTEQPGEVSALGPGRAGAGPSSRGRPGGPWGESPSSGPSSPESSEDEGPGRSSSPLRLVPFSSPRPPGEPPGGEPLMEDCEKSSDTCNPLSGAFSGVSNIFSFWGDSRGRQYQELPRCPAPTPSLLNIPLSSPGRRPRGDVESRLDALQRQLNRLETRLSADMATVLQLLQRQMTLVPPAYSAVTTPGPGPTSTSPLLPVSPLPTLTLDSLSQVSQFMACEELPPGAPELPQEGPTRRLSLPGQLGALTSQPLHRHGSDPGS
Method in brief: (§1)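 Binding-assay format used to measure inhibition of major human CYP450 enzymes and hERG.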

[6] = Protein binding in Sprague-Dawley rat plasma at 1 mg/kg administered as iv infusion for 30 mins and measured after 24 hrs by ESI-LC/MS/MS analysis; format: ADME, organism-based; details: read-out: PPB (converted)
[7] = molecular target: T1, Phosphatidylinositol 4,5-bisphosphate 3-kinase catalytic subunit beta isoform (Homo sapiens, UniProt P42338); test: Inhibition of PI3Kbeta in PTEN-deficient human LNCaP C4-2 cells assessed as reduction in AKT phosphorylation at Ser473 residue after 2 hrs by mesoscale assay; format: cell-based
T1 sequence (P42338 whole entry, canonical isoform): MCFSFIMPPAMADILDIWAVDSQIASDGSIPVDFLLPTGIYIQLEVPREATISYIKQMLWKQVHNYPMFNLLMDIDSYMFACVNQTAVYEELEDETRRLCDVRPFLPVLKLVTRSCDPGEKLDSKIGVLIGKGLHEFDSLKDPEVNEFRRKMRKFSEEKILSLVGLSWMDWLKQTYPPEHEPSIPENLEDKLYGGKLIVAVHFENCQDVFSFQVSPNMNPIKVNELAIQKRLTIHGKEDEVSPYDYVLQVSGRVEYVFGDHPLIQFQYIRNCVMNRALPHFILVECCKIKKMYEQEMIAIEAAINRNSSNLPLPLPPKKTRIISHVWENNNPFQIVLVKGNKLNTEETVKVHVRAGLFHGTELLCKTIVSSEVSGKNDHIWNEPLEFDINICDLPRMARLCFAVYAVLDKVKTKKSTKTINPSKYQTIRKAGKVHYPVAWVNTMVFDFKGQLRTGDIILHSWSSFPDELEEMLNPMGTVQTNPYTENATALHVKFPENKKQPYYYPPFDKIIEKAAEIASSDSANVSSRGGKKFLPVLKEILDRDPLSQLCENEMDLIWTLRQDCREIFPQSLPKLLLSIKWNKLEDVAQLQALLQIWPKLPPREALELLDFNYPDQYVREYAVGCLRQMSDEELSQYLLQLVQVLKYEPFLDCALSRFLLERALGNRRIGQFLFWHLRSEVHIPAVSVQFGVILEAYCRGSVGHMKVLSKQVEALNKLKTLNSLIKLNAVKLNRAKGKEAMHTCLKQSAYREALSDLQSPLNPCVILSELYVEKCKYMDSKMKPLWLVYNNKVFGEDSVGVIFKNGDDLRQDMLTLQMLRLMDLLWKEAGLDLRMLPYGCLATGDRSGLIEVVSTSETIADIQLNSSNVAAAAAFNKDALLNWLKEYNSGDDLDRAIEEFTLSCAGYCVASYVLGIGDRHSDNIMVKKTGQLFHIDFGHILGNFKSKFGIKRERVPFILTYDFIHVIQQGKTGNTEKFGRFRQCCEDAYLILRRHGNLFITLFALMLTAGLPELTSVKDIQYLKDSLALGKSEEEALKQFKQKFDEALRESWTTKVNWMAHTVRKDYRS
Method in brief: (§2)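 Cellular readout: pAKT1 Ser473 normalized to total AKT1, expressed as units pAKT1 Ser473 per nanogram total AKT1; cells treated under serum-free conditions.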

[8] = Ocular toxicity in Beagle dog assessed as irreversible damage by measuring decrease in electroretinography response at 10 to 100 mg/kg/day administered for 7 days measured on day 6 by ERG and OCT analysis; format: organism-based, Canis lupus familiaris; details: in vivo, 168 h
[9] = Dissociation constant, acidic pKa of compound; format: physicochemical
[10] = Volume of distribution at steady state in Sprague-Dawley rat at 1 mg/kg administered as iv infusion for 30 mins and measured after 24 hrs by ESI-LC/MS/MS analysis; format: ADME, organism-based; details: in vivo, read-out: Vdss
[11] = Oral bioavailability in Beagle dog at 5 mg/kg dosed via gavage after 24 hrs by ESI-LC/MS/MS analysis; format: ADME, organism-based, Canis lupus familiaris; details: in vivo
[12] = Volume of distribution at steady state in cynomolgus monkey at 1 mg/kg administered as iv infusion for 30 mins and measured after 24 hrs by ESI-LC/MS/MS analysis; format: ADME, organism-based, Macaca fascicularis; details: in vivo, read-out: Vdss
[13] = Ocular toxicity in Beagle dog assessed as irreversible damage by measuring decrease response in visual stimuli at 10 to 40 mg/kg/day administered for 7 days and measured from day 4 to day 7; format: organism-based, Canis lupus familiaris; details: in vivo, 168 h
[14] = Clearance in rhesus monkey at 1 mg/kg administered as iv infusion for 30 mins and measured after 24 hrs by ESI-LC/MS/MS analysis; format: ADME, organism-based, Macaca mulatta; details: in vivo
[15] = Ocular toxicity in Beagle dog assessed as irreversible damage by measuring dilated pupils at 10 to 40 mg/kg/day administered for 7 days and measured from day 4 to day 7; format: organism-based, Canis lupus familiaris; details: in vivo, 168 h
[16] = Volume of distribution at steady state in Beagle dog at 1 mg/kg administered as iv infusion for 30 mins and measured after 24 hrs by ESI-LC/MS/MS analysis; format: ADME, organism-based, Canis lupus familiaris; details: in vivo, read-out: Vdss
[17] = Protein binding in Beagle dog plasma at 1 mg/kg administered as iv infusion for 30 mins and measured after 24 hrs by ESI-LC/MS/MS analysis; format: ADME, organism-based, Canis lupus familiaris; details: read-out: PPB (converted)
[18] = Apparent permeability across apical to basolateral side in human Caco2 cells at 10 uM after 1 to 2 hrs by LC/MS/MS analysis; format: ADME, cell-based; details: Caco-2
[19] = Protein binding in cynomolgus monkey plasma at 1 mg/kg administered as iv infusion for 30 mins and measured after 24 hrs by ESI-LC/MS/MS analysis; format: ADME, organism-based, Macaca fascicularis; details: read-out: PPB (converted)
[20] = molecular target: T1, Phosphatidylinositol 4,5-bisphosphate 3-kinase catalytic subunit beta isoform; test: Inhibition of PI3Kbeta in PTEN-deficient human LNCAP cells assessed as reduction in AKT phosphorylation at Ser473 residue after 2 hrs by mesoscale assay; format: cell-based; method in brief: as §2
[21] = molecular target: T1, Phosphatidylinositol 4,5-bisphosphate 3-kinase catalytic subunit beta isoform; test: Inhibition of PI3Kbeta in PTEN-deficient human ZR-75-1 cells assessed as reduction in AKT phosphorylation at Ser473 residue after 2 hrs by mesoscale assay; format: cell-based; method in brief: as §2
[22] = Terminal half life in Sprague-Dawley rat at 1 mg/kg administered as iv infusion for 30 mins and measured after 24 hrs by ESI-LC/MS/MS analysis; format: ADME, organism-based; details: in vivo, read-out: beta t1/2 (converted)
[23] = MRT in Beagle dog at 1 mg/kg administered as iv infusion for 30 mins and measured after 24 hrs by ESI-LC/MS/MS analysis; format: ADME, organism-based, Canis lupus familiaris; details: in vivo
[24] = molecular target: T1, Phosphatidylinositol 4,5-bisphosphate 3-kinase catalytic subunit beta isoform; test: Inhibition of PI3Kbeta in PTEN-deficient human MDA-MB-415 cells assessed as reduction in AKT phosphorylation at Ser473 residue after 2 hrs by mesoscale assay; format: cell-based; method in brief: as §2
[25] = Ocular toxicity in Beagle dog assessed as irreversible damage by measuring ocular discharge at 10 to 40 mg/kg/day administered for 7 days and measured from day 4 to day 7; format: organism-based, Canis lupus familiaris; details: in vivo, 168 h
[26] = Ocular toxicity in Beagle dog assessed as irreversible damage by measuring retinal necrosis at 10 to 100 mg/kg/day administered for 7 days by microscopic analysis; format: organism-based, Canis lupus familiaris; details: in vivo, 168 h
[27] = Ocular toxicity in Beagle dog assessed as irreversible damage by measuring retinal detachment at 10 to 100 mg/kg/day administered for 7 days by microscopic analysis; format: organism-based, Canis lupus familiaris; details: in vivo, 168 h
[28] = Oral bioavailability in cynomolgus monkey at 5 mg/kg dosed via gavage after 24 hrs by ESI-LC/MS/MS analysis; format: ADME, organism-based, Macaca fascicularis; details: in vivo
[29] = molecular target: T1, Phosphatidylinositol 4,5-bisphosphate 3-kinase catalytic subunit beta isoform; test: Inhibition of PI3Kbeta in PTEN-deficient human PC3 cells assessed as reduction in AKT phosphorylation at Ser473 residue after 2 hrs by mesoscale assay; format: cell-based, PC-3; method in brief: as §2
[30] = Apparent permeability across basolateral to apical side in human Caco2 cells at 10 uM after 1 to 2 hrs by LC/MS/MS analysis; format: ADME, cell-based; details: Caco-2
[31] = Terminal half life in rhesus monkey at 1 mg/kg administered as iv infusion for 30 mins and measured after 24 hrs by ESI-LC/MS/MS analysis; format: ADME, organism-based, Macaca mulatta; details: in vivo, read-out: beta t1/2 (converted)
[32] = Clearance in human hepatocytes at 1 uM measured up to 250 mins by UHPLC-HRMS analysis; format: ADME, cell-based, Hepatocyte
[33] = Clearance in cynomolgus monkey at 1 mg/kg administered as iv infusion for 30 mins and measured after 24 hrs by ESI-LC/MS/MS analysis; format: ADME, organism-based, Macaca fascicularis; details: in vivo
CYP450 = CYP450 (Homo sapiens, UniProt P04798+P05177+P05181+P08684+P10632+P10635+P11509+P11712+P13584+P20813+P20815+P20853+P24462+P24903+P33260+P33261+P51589+P78329+P98187+Q02928+Q08477+Q16678+Q16696+Q5TCH4+Q6VVX0+Q7Z449+Q8TAV3+Q96SQ9+Q9HB55); test: Inhibition of human CYP450; format: ADME, protein assay; method in brief: as §1
[34] = MRT in cynomolgus monkey at 1 mg/kg administered as iv infusion for 30 mins and measured after 24 hrs by ESI-LC/MS/MS analysis; format: ADME, organism-based, Macaca fascicularis; details: in vivo
[35] = Protein binding in rhesus monkey plasma at 1 mg/kg administered as iv infusion for 30 mins and measured after 24 hrs by ESI-LC/MS/MS analysis; format: ADME, organism-based, Macaca mulatta; details: read-out: PPB (converted)

Cc1nc2c(-c3nnc[nH]3)cc(-c3ccnc(C#N)c3)cc2n1-c1ccnc2c(F)ccc(F)c12
Activity [1]: Toxic
clearance [2]: 32.8 mL/min/kg
Activity [3]: Non-Toxic
Activity [4]: Toxic
IC50 [5]: > 25000 nM
fraction unbound at 24 h [6]: 0.16
EC50 [7]: 24 nM
Activity [8]: Toxic
pKa [9]: < 1
Vd [10]: 2.5 L/kg
bioavailability [11]: 76%
Vd [12]: 1.3 L/kg
Activity [13]: Toxic
clearance [14]: 7.83 mL/min/kg
Activity [15]: Toxic
Vd [16]: 2.5 L/kg
fraction unbound at 24 h [17]: 0.14
Papp A→B at 10 µM [18]: 22 ×10⁻⁶ cm/s
fraction unbound at 24 h [19]: 0.16
EC50 [20]: 31 nM
EC50 [21]: 5 nM
half-life [22]: 1.2 h
MRT [23]: 7.3 h
EC50 [24]: 15 nM
Activity [25]: Toxic
Activity [26]: Toxic
Activity [27]: Toxic
bioavailability [28]: 35%
EC50 [29]: 12 nM
Papp B→A at 10 µM [30]: 32 ×10⁻⁶ cm/s
half-life [31]: 4.4 h
CLH at 1 µM [32]: 3.17 mL/min/kg
CLH ([32]; 250 min, 1 µM): 3 mL/min/kg
clearance [33]: 4.17 mL/min/kg
IC50 (CYP450): > 25000 nM
MRT [34]: 5.2 h
fraction unbound at 24 h [35]: 0.19

From ChEMBL document CHEMBL4616704, “Discovery of an Atropisomeric PI3Kβ Selective Inhibitor through Optimization of the Hinge Binding Motif” (ACS Med Chem Lett, 2020)
